Measured values reported in ChEMBL document CHEMBL1122607, “Heterocyclic analogues of chlorcyclizine with potent hypolipidemic activity” (J Med Chem, 1984).

These molecules were tested on Rattus norvegicus (assay: Hypolipidemic activity was measured as reduction in rat serum cholesterol after oral administration in male Wistar rats at 100 mg / (kg day)).
Format: functional
Outline: (§1)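 Cholesterol-fed rats given the test compound orally by gavage on the last 3 days, with controls receiving vehicle (0.5% tragacanth mucilage). After overnight starvation, rats were killed under CO2 3 h after the last dose and bled by cardiac puncture. Serum cholesterol and triglyceride were measured by autoanalyzer and expressed as percentage reduction from control levels, with Student's t test.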
`Cc1cccc(C(c2cc(C)ns2)N2CCN(C)CC2)c1` (stereo not drawn) was tested, and the Reduction was 26%.

What follows are molecules tested on Rattus norvegicus (assay: Hypolipidemic activity was measured as reduction in rat serum cholesterol after oral administration in male Wistar rats at 100 mg/(kg day)).
Format: functional
Outline: as §1
Molecule `Cc1ccc(C(c2sncc2C)N2CCN(C)CC2)cc1C` (stereo not drawn) has a Reduction of 74%. Work on `Cc1cc(C(SCCN(C)C)c2ccc(C(C)C)cc2)sn1` (stereo not drawn) yielded a Reduction of 36%. For `CCCCOc1ccccc1C(c1cc(C)ns1)N1CCN(C)CC1` (stereo not drawn), the Reduction was 74%. Work on `Cc1cc(C(c2ccc(C(C)C)cc2)C2CCN(C)CC2)sn1` (stereo not drawn) yielded a Reduction of 45%. `Cc1cc(C(c2cccc(Cl)c2)N2CCN(C)CC2)sn1` (stereo not drawn) showed a Reduction of 33%. Work on `CCc1ccccc1C(c1cc(C)ns1)N1CCN(C)CC1` (stereo not drawn) yielded a Reduction of 81%. `Cc1cc(C(OCCN(C)C)c2ccc(C(C)C)cc2)sn1` (stereo not drawn) gave a Reduction of 45%. `Cc1cc(C(c2ccc(C3CCCCC3)cc2)N2CCN(C)CC2)sn1` (stereo not drawn) gave a Reduction of 64%. Work on `Cc1noc(C)c1C(c1ccccc1Cl)N1CCN(C)CC1` (stereo not drawn) yielded a Reduction of 52%. `Cc1ccccc1C(c1sncc1C)N1CCN(C)CC1` (stereo not drawn) showed a Reduction of 72%. Work on `Cc1nc(C)c(C(c2ccccc2Cl)N2CCN(C)CC2)s1` (stereo not drawn) yielded a Reduction of 78%. Work on `Cc1noc(C)c1C(OC1CCNCC1)c1ccc(C(C)C)cc1` (stereo not drawn) yielded a Reduction of 45%. `Cc1cc(C(c2ccc(Oc3ccccc3)cc2)N2CCN(C)CC2)sn1` (stereo not drawn) gave a Reduction of 42%. With `CN1CCN(C(c2ccccc2)c2ccccn2)CC1` (stereo not drawn) the Reduction was 81%. With `Cc1cc(C(c2ccccc2OC(C)C)N2CCN(C)CC2)sn1` (stereo not drawn) the Reduction was 83%. `Cc1cc(C(O)(c2ccc(C(C)C)cc2)C2CCN(C)CC2)sn1` (stereo not drawn) was tested, and the Reduction was 67%. In the case of `Cc1ccccc1C(c1c(C)noc1C)N1CCNCC1` (stereo not drawn), the Reduction is reported as 76%. For `Cc1cc(C(c2ccc(OC(C)C)cc2)N2CCN(C)CC2)sn1` (stereo not drawn), the Reduction was 33%. In the case of `Cc1noc(C)c1C(OC1CCCN(C)C1)c1ccc(C(C)C)cc1` (stereo not drawn), the Reduction is reported as 79%. In the case of `Cc1noc(C)c1C(c1ccccc1Cl)N1CCNCC1` (stereo not drawn), the Reduction is reported as 87%. For `Cc1cc(C(c2ccc(C(C)C)cc2)N2CCNCC2)sn1` (stereo in doubt; 66), the Reduction was 68%.

What follows are molecules tested on Rattus norvegicus (assay: Hypolipidemic activity was measured as reduction in rat serum cholesterol after oral administration in male Wistar rats at 30 mg / (kg day)).
Format: functional
Outline: as §1
In the case of `Cc1ccc(C(c2sncc2C)N2CCN(C)CC2)cc1C` (stereo not drawn), the Reduction is reported as 15%. For `CCCCOc1ccccc1C(c1cc(C)ns1)N1CCN(C)CC1` (stereo not drawn), the Reduction was 32%. Work on `Cc1cc(C(c2ccc(C(C)C)cc2)C2CCN(C)CC2)sn1` (stereo not drawn) yielded a Reduction of 12%. In the case of `CCc1ccccc1C(c1cc(C)ns1)N1CCN(C)CC1` (stereo not drawn), the Reduction is reported as 71%. `Cc1cc(C(OCCN(C)C)c2ccc(C(C)C)cc2)sn1` (stereo not drawn) gave a Reduction of 3%. `Cc1cc(C(c2ccc(C3CCCCC3)cc2)N2CCN(C)CC2)sn1` (stereo not drawn) showed a Reduction of 7%. Molecule `Cc1noc(C)c1C(c1ccccc1Cl)N1CCN(C)CC1` (stereo not drawn) has a Reduction of 7%. For `Cc1cc(C(c2ccccc2C(C)C)N2CCN(C)CC2)sn1` (stereo not drawn), the Reduction was 36%. `Cc1noc(C)c1C(OC1CCNCC1)c1ccc(C(C)C)cc1` (stereo not drawn) showed a Reduction of 4%. For `Cc1cc(C(c2ccc(Oc3ccccc3)cc2)N2CCN(C)CC2)sn1` (stereo not drawn), the Reduction was 17%. `CN1CCN(C(c2ccccc2)c2ccccn2)CC1` (stereo not drawn) showed a Reduction of 22%. In the case of `CCc1ccc(C(c2sncc2C)N2CCN(CCO)CC2)cc1` (stereo not drawn), the Reduction is reported as 45%. `Cc1cc(C(O)(c2ccc(C(C)C)cc2)C2CCN(C)CC2)sn1` (stereo not drawn) gave a Reduction of 57%. For `Cc1ccccc1C(c1c(C)noc1C)N1CCNCC1` (stereo not drawn), the Reduction was 26%. `Cc1noc(C)c1C(OC1CCCN(C)C1)c1ccc(C(C)C)cc1` (stereo not drawn) gave a Reduction of 38%. In the case of `Cc1noc(C)c1C(c1ccccc1Cl)N1CCNCC1` (stereo not drawn), the Reduction is reported as 14%. `Cc1cc(C(c2ccc(C(C)C)cc2)N2CCNCC2)sn1` (stereo in doubt; 66) showed a Reduction of 59%.

Each molecule was assayed on Rattus norvegicus (assay: Hypolipidemic activity was measured as reduction in rat serum triglyceride after oral administration in male Wistar rats at 10 mg / (kg day)).
Format: functional
Outline: as §1
`Cc1ccc(C(c2sncc2C)N2CCN(C)CC2)cc1C` (stereo not drawn) was tested, and the Reduction was 21%. Work on `CCc1ccc(C(c2sncc2C)N2CCN(CCO)CC2)cc1` (stereo not drawn) yielded a Reduction of 3%. Work on `Cc1cc(C(O)(c2ccc(C(C)C)cc2)C2CCN(C)CC2)sn1` (stereo not drawn) yielded a Reduction of 25%. In the case of `Cc1ccccc1C(c1c(C)noc1C)N1CCNCC1` (stereo not drawn), the Reduction is reported as 46%. Molecule `Cc1noc(C)c1C(OC1CCCN(C)C1)c1ccc(C(C)C)cc1` (stereo not drawn) has a Reduction of 12%. Work on `Cc1cc(C(c2ccc(C(C)C)cc2)N2CCNCC2)sn1` (stereo in doubt; 66) yielded a Reduction of 4%.

The molecules below were run on Rattus norvegicus (assay: Hypolipidemic activity was measured as reduction in rat serum triglyceride after oral administration in male Wistar rats at 30 mg / (kg day)).
Format: functional
Outline: as §1
`Cc1ccc(C(c2sncc2C)N2CCN(C)CC2)cc1C` (stereo not drawn) was tested, and the Reduction was 9%. Work on `CCCCOc1ccccc1C(c1cc(C)ns1)N1CCN(C)CC1` (stereo not drawn) yielded a Reduction of 57%. `Cc1cc(C(c2ccc(C(C)C)cc2)C2CCN(C)CC2)sn1` (stereo not drawn) was tested, and the Reduction was 32%. For `Cc1cc(C(OCCN(C)C)c2ccc(C(C)C)cc2)sn1` (stereo not drawn), the Reduction was 36%. Work on `Cc1noc(C)c1C(c1ccccc1Cl)N1CCN(C)CC1` (stereo not drawn) yielded a Reduction of 6%. With `Cc1cc(C(c2ccccc2C(C)C)N2CCN(C)CC2)sn1` (stereo not drawn) the Reduction was 9%. Work on `Cc1noc(C)c1C(OC1CCNCC1)c1ccc(C(C)C)cc1` (stereo not drawn) yielded a Reduction of 8%. Molecule `Cc1cc(C(c2ccc(Oc3ccccc3)cc2)N2CCN(C)CC2)sn1` (stereo not drawn) has a Reduction of 25%. In the case of `CN1CCN(C(c2ccccc2)c2ccccn2)CC1` (stereo not drawn), the Reduction is reported as 16%. `CCc1ccc(C(c2sncc2C)N2CCN(CCO)CC2)cc1` (stereo not drawn) showed a Reduction of 51%. `Cc1cc(C(O)(c2ccc(C(C)C)cc2)C2CCN(C)CC2)sn1` (stereo not drawn) showed a Reduction of 57%. `Cc1ccccc1C(c1c(C)noc1C)N1CCNCC1` (stereo not drawn) gave a Reduction of 21%. With `Cc1noc(C)c1C(OC1CCCN(C)C1)c1ccc(C(C)C)cc1` (stereo not drawn) the Reduction was 16%. In the case of `Cc1noc(C)c1C(c1ccccc1Cl)N1CCNCC1` (stereo not drawn), the Reduction is reported as 62%. Work on `Cc1cc(C(c2ccc(C(C)C)cc2)N2CCNCC2)sn1` (stereo in doubt; 66) yielded a Reduction of 23%.

What follows are molecules tested on Rattus norvegicus (assay: Hypolipidemic activity was measured as reduction in rat serum cholesterol after oral administration in male Wistar rats at 10 mg / (kg day)).
Format: functional
Outline: as §1
Molecule `Cc1ccc(C(c2sncc2C)N2CCN(C)CC2)cc1C` (stereo not drawn) has a Reduction of 20%. `CCc1ccc(C(c2sncc2C)N2CCN(CCO)CC2)cc1` (stereo not drawn) showed a Reduction of 15%. `Cc1cc(C(O)(c2ccc(C(C)C)cc2)C2CCN(C)CC2)sn1` (stereo not drawn) gave a Reduction of 28%. For `Cc1ccccc1C(c1c(C)noc1C)N1CCNCC1` (stereo not drawn), the Reduction was 2%. In the case of `Cc1noc(C)c1C(OC1CCCN(C)C1)c1ccc(C(C)C)cc1` (stereo not drawn), the Reduction is reported as 32%. With `Cc1cc(C(c2ccc(C(C)C)cc2)N2CCNCC2)sn1` (stereo in doubt; 66) the Reduction was 38%.

What follows are molecules tested on Rattus norvegicus (assay: Hypolipidemic activity was measured as reduction in rat serum triglyceride after oral administration in male Wistar rats at 100 mg / (kg day)).
Format: functional
Outline: as §1
Molecule `Cc1ccc(C(c2sncc2C)N2CCN(C)CC2)cc1C` (stereo not drawn) has a Reduction of 73%. `Cc1cc(C(SCCN(C)C)c2ccc(C(C)C)cc2)sn1` (stereo not drawn) showed a Reduction of 55%. Work on `CCCCOc1ccccc1C(c1cc(C)ns1)N1CCN(C)CC1` (stereo not drawn) yielded a Reduction of 67%. Work on `Cc1cc(C(c2ccc(C(C)C)cc2)C2CCN(C)CC2)sn1` (stereo not drawn) yielded a Reduction of 42%. `Cc1cc(C(c2cccc(Cl)c2)N2CCN(C)CC2)sn1` (stereo not drawn) was tested, and the Reduction was 41%. Work on `CCc1ccccc1C(c1cc(C)ns1)N1CCN(C)CC1` (stereo not drawn) yielded a Reduction of 88%. With `Cc1cc(C(OCCN(C)C)c2ccc(C(C)C)cc2)sn1` (stereo not drawn) the Reduction was 41%. With `Cc1cc(C(c2ccc(C3CCCCC3)cc2)N2CCN(C)CC2)sn1` (stereo not drawn) the Reduction was 73%. Work on `Cc1noc(C)c1C(c1ccccc1Cl)N1CCN(C)CC1` (stereo not drawn) yielded a Reduction of 41%. For `Cc1ccccc1C(c1sncc1C)N1CCN(C)CC1` (stereo not drawn), the Reduction was 64%. Molecule `Cc1nc(C)c(C(c2ccccc2Cl)N2CCN(C)CC2)s1` (stereo not drawn) has a Reduction of 79%. For `Cc1noc(C)c1C(OC1CCNCC1)c1ccc(C(C)C)cc1` (stereo not drawn), the Reduction was 23%. `Cc1cc(C(c2ccc(Oc3ccccc3)cc2)N2CCN(C)CC2)sn1` (stereo not drawn) was tested, and the Reduction was 59%. In the case of `CN1CCN(C(c2ccccc2)c2ccccn2)CC1` (stereo not drawn), the Reduction is reported as 74%. `Cc1cc(C(c2ccccc2OC(C)C)N2CCN(C)CC2)sn1` (stereo not drawn) gave a Reduction of 86%. `Cc1cc(C(O)(c2ccc(C(C)C)cc2)C2CCN(C)CC2)sn1` (stereo not drawn) was tested, and the Reduction was 85%. Work on `Cc1ccccc1C(c1c(C)noc1C)N1CCNCC1` (stereo not drawn) yielded a Reduction of 80%. Work on `Cc1cc(C(c2ccc(OC(C)C)cc2)N2CCN(C)CC2)sn1` (stereo not drawn) yielded a Reduction of 31%. `Cc1noc(C)c1C(OC1CCCN(C)C1)c1ccc(C(C)C)cc1` (stereo not drawn) showed a Reduction of 52%. `Cc1noc(C)c1C(c1ccccc1Cl)N1CCNCC1` (stereo not drawn) was tested, and the Reduction was 97%. With `Cc1cccc(C(c2cc(C)ns2)N2CCN(C)CC2)c1` (stereo not drawn) the Reduction was 22%. `Cc1cc(C(c2ccc(C(C)C)cc2)N2CCNCC2)sn1` (stereo in doubt; 66) showed a Reduction of 73%.
